Assay results from ChEMBL document CHEMBL1671645, “Pharmacokinetics and absorption of posaconazole oral suspension under various gastric conditions in healthy volunteers” (Antimicrob Agents Chemother, 2009).

What was measured:
Homo sapiens [1] = assay: Toxicity in healthy human assessed as nausea at 400 mg administered as single dose suspension coadministered with nutritional supplement and 4 mg loperamide as two 2 mg tablets; assay type: organism-based; settings: in vivo
Method in brief: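 Three-way randomized crossover in 13 healthy volunteers with a 7- to 10-day washout. Each period was one 400-mg oral posaconazole suspension dose with a nutritional supplement. Metoclopramide 10 mg was given orally three times daily on the day before and the day of dosing; loperamide was a single 4 mg. Safety was assessed from adverse events, tabulated by body system and severity per treatment.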

[2] = Tmax in fasted healthy human at 400 mg BID, po administered as suspension for 7 days; assay type: ADME, organism-based; settings: in vivo
Method in brief: (§1)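 Healthy volunteers given oral suspension (40 mg/ml) for 7 days, fasted or with nutritional supplement (Boost); four-way crossover, 14–21-day washout, nonfat snacks ≤800 cal/day allowed. On day 7 only the morning dose was given; plasma sampled predose to 168 h after it. LC-MS/MS (LLOQ 5.00 ng/ml). t1/2 = ln(2)/K from log-linear terminal slope; Tmax as median.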

Homo sapiens [3] = assay: Toxicity in healthy human assessed as headache at 400 mg BID, po administered as suspension for 7 days; assay type: organism-based; settings: in vivo, 168 h
Method in brief: (§2)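 Healthy volunteers (n = 12) took oral posaconazole suspension (40 mg/ml) for 7 days in a four-way randomized crossover with a 14- to 21-day washout. Subjects stayed fasted throughout, with nonfat snacks up to 800 cal/day allowed. Where given, Boost was taken with each dose. Safety covered adverse events, vital signs, clinical labs and 12-lead ECG, with AEs tabulated by body system and severity per treatment.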

[4] = AUC in fasted healthy human at 400 mg administered as single dose suspension after 20 mins after consumption of high fat meal; assay type: ADME, organism-based; design: dose 400 mg; settings: plasma
Method in brief: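 In a crossover of 12 healthy subjects, each took a single 400 mg oral suspension dose 5 min before, midway through (about 10 min into a 20-min meal), or 20 min after a high-fat meal of about 50 g fat. Plasma was drawn 0–168 h and measured by LC-MS/MS. Parameters are noncompartmental, with AUC to the last measurable time.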

Homo sapiens [5] = assay: Apparent total body clearance in healthy human at 200 mg QID, po administered as suspension for 7 days coadministered with nutritional supplement; assay type: ADME, organism-based; settings: in vivo, 168 h
Method in brief: (§3)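 Twelve healthy subjects took oral suspension for 7 days as 400 mg BID or 200 mg QID, either fasting or with a Boost-type nutritional supplement, in a crossover with 14–21 day washouts. Nonfat snacks of 800 cal/day or less were allowed. Plasma was sampled 0–168 h after the day-7 morning dose only and analysed by LC-MS/MS. AUC is AUC_τ, normalized to dose.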

[6] = Half life in healthy human at 400 mg administered as single dose suspension coadministered with nutritional supplement; assay type: ADME, organism-based; settings: in vivo
Method in brief: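 Single oral suspension dose with nutritional supplement, alone or with metoclopramide 10 mg orally three times daily on the day before and the day of dosing; three-way crossover, 7–10-day washout. EDTA plasma predose to 168 h, LC-MS/MS (LLOQ 5.00 ng/ml). t1/2 = ln(2)/K from terminal slope; Tmax median.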

Homo sapiens [7] = assay: Toxicity in healthy human assessed as adverse events at 400 mg administered as single dose suspension coadministered with nutritional supplement; assay type: organism-based; settings: in vivo
Method in brief: (§4)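 Healthy volunteers monitored for adverse events, vital signs, clinical laboratory values and 12-lead ECG. Adverse events tabulated by body system or organ class and severity and summarized by treatment across the crossover regimens.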

[8] = Cmax in fasted healthy human plasma at 200 mg QID, po administered as suspension for 7 days; assay type: ADME, organism-based; design: dose 200 mg, route oral; method in brief: as §3
Homo sapiens [9] = assay: Toxicity in healthy human assessed as headache at 200 mg QID, po administered as suspension for 7 days; assay type: organism-based; settings: in vivo, 168 h; method in brief: as §2
Homo sapiens [10] = assay: Toxicity in healthy human assessed as adverse events at 400 mg administered as single dose suspension coadministered with nutritional supplement and 10 mg metoclopramide; assay type: organism-based; settings: in vivo; method in brief: as §4
[11] = Tmax in fasted healthy human at 400 mg administered as single dose suspension after consumption of high fat meal; assay type: ADME, organism-based; settings: in vivo
Method in brief: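 Single oral suspension dose in healthy volunteers while fasting, 5 min before, midway through (about 10 min into a 20-min meal), or 20 min after a high-fat meal (approx 50 g fat); four-way crossover, 7–10-day washout. Plasma 0–168 h by LC-MS/MS (LLOQ 5.00 ng/ml). t1/2 = ln(2)/K; Tmax median.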

Homo sapiens [12] = assay: Toxicity in healthy human assessed as adverse events at 400 mg administered as single dose suspension coadministered with acidic carbonated beverage; assay type: organism-based; settings: in vivo; method in brief: as §4
Homo sapiens [13] = assay: AUC in fasted healthy human at 400 mg BID, po administered as suspension for 7 days; assay type: ADME, organism-based, Plasma; settings: in vivo, 168 h; method in brief: as §3
[14] = Half life in fasted healthy human at 400 mg BID, po administered as suspension for 7 days; assay type: ADME, organism-based; settings: in vivo; method in brief: as §1

With `CC[C@@H]([C@H](C)O)n1ncn(-c2ccc(N3CCN(c4ccc(OC[C@@H]5CO[C@@](Cn6cncn6)(c6ccc(F)cc6F)C5)cc4)CC3)cc2)c1=O` [POSACONAZOLE] the Activity (Homo sapiens [1]) was 23%, the Tmax [2] was 6 h and the Activity (Homo sapiens [3]) was 25%. It also gave an AUC at 20 min [4] of 21000 ng·h/mL, a CL/F (Homo sapiens [5]) of 20.4 L/h and a half-life [6] of 24.3 h. The Activity (Homo sapiens [7]) was 38%, the Cmax [8] was 2300 ng/mL and the Activity (Homo sapiens [9]) was 25%. The Activity (Homo sapiens [10]) was 38%, the Tmax [11] was 6 h and the Activity (Homo sapiens [12]) was 25%. It also gave an AUC (Homo sapiens [13]) of 52300 ng·h/mL and a half-life [14] of 25.7 h.
